We go through two compounds from ChEMBL document CHEMBL4396871, “Leveraging a Low-Affinity Diazaspiro Orthosteric Fragment to Reduce Dopamine D3 Receptor (D3R) Ligand Promiscuity across Highly Conserved Aminergic G-Protein-Coupled Receptors (GPCRs)” (J Med Chem, 2019).

For data set [1], the target named is D2 dopamine receptor (Homo sapiens, UniProt P14416). As to the kind of experiment: Displacement of [3H]N-methylspiperone from recombinant human D2 receptor stably expressed in fibroblast at 10 uM measured after 90 mins by microbeta scintillation counting method relative to control. Conditions: fibroblasts stably expressing recombinant human D2 receptor, probe [3H]N-methylspiperone. On the technique in general: In a radioligand displacement assay an active substance lowers the binding of a labelled ligand.

Data set [2] has as its target 5-hydroxytryptamine receptor 1D (Homo sapiens) (UniProt P28221). As to the kind of experiment: Displacement of [3H]-5-CT from recombinant human 5HT1D receptor transiently expressed in HEKT cell membranes at 10 uM measured after 90 mins by microbeta scintillation counting method relative to control. Put shortly:
(§1)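 Primary screen at 10 μM compound, expressed as % receptor inhibition, from at least three experiments.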

The target of data set [3] is 5-hydroxytryptamine receptor 1E (Homo sapiens) (UniProt P28566). As to the kind of experiment: Displacement of [3H]-5-HT from recombinant human 5HT1E receptor stably expressed in HEK cell membranes at 10 uM measured after 90 mins by microbeta scintillation counting method relative to control. In outline:
as §1

Data set [4] addresses T1, 5-hydroxytryptamine receptor 2A (Homo sapiens, UniProt P28223). As to the kind of experiment: Displacement of [3H]-ketanserin from 5HT2A receptor (unknown origin) at 10 uM measured after 90 mins by microbeta scintillation counting method relative to control. Put shortly: as §1
The target of data set [5] is 5-hydroxytryptamine receptor 2B (Homo sapiens, UniProt P41595). Kind of data set: Displacement of [3H]-LSD from recombinant human 5HT2B receptor stably expressed in HEK cell membranes measured after 90 mins by microbeta scintillation counting method.
Data set [6] deals with 5-hydroxytryptamine receptor 2C (Homo sapiens) (UniProt P28335). As to the kind of experiment: Displacement of [3H]-mesulergine from recombinant human 5HT2C receptor transiently expressed in HEKT cell membranes at 10 uM measured after 90 mins by microbeta scintillation counting method relative to control. In outline: as §1
The target in data set [7] is Histamine H3 receptor (Homo sapiens, UniProt Q9Y5N1). As to the kind of experiment: Displacement of [3H]-alpha-methylhistamine from human histamine H3 receptor stably expressed in HEK Flp-In cells after 90 mins by microbeta scintillation counting method. It is filed as cell-based.
In data set [8] the target is Muscarinic acetylcholine receptor M1 (Homo sapiens) (UniProt P11229). Kind of data set: Displacement of [3H]-QNB/[3H]-NMS from human muscarinic M1 receptor expressed in stable CHO cells at 10 uM after 90 mins by microbeta scintillation counting method relative to control. It is filed as cell-based. Put shortly:
as §1

For data set [9], the target named is Muscarinic acetylcholine receptor M2 (Homo sapiens, UniProt P08172). Kind of data set: Displacement of [3H]-QNB/[3H]-NMS from human muscarinic M2 receptor expressed in stable CHO cells after 90 mins by microbeta scintillation counting method. Type of data set: cell-based.
Data set [10] has as its target Muscarinic acetylcholine receptor M3 (Homo sapiens, UniProt P20309). Kind of data set: Displacement of [3H]-QNB/[3H]-NMS from human muscarinic M3 receptor expressed in stable CHO cells after 90 mins by microbeta scintillation counting method. It is filed as cell-based.
In data set [11] the target is Muscarinic acetylcholine receptor M4 (Homo sapiens, UniProt P08173). Kind of data set: Displacement of [3H]-QNB/[3H]-NMS from human muscarinic M4 receptor expressed in stable CHO cells after 90 mins by microbeta scintillation counting method. It is filed as cell-based.
Data set [12] has as its target T2, Alpha-2A adrenergic receptor (Homo sapiens, UniProt P08913). As to the kind of experiment: Displacement of [3H]-rauwolscine from recombinant human alpha2A adrenergic receptor stably expressed in MDCK cells at 10 uM measured after 90 mins by microbeta scintillation counting method relative to control. To be noted: probe [3H]-rauwolscine. It is filed as cell-based.

For data set [13], the target named is Alpha-2C adrenergic receptor (Homo sapiens, UniProt P18825). As to the kind of experiment: Displacement of [3H]-rauwolscine from recombinant human alpha2C adrenergic receptor stably expressed in MDCK cells measured after 90 mins by microbeta scintillation counting method. Type of data set: cell-based.
The target of data set [14] is Beta-2 adrenergic receptor (Homo sapiens) (UniProt P07550). As to the kind of experiment: Displacement of [3H]-CGP12177 from recombinant human beta2 adrenergic stably expressed in HEK Flp-In cells at 10 uM measured after 90 mins by microbeta scintillation counting method relative to control. It is filed as cell-based. In outline: as §1
In data set [15] the target is Sodium-dependent noradrenaline transporter (Homo sapiens, UniProt P23975). As to the kind of experiment: Displacement of [3H]-nisoxetine from recombinant human NET stably expressed in HEK cells measured after 90 mins by microbeta scintillation counting method. It is filed as cell-based.
Data set [16] concerns the target GABA-A receptor; anion channel (Rattus norvegicus) (UniProt O09028+P15431+P18506+P18508+P19969+P20236+P23574+P23576+P28471+P28473+P30191+P62813+P63079+P63138+Q91ZM7+Q9ES14). As to the kind of experiment: Displacement of [3H]-muscimol from rat brain GABAA receptor at 10 uM measured after 90 mins by microbeta scintillation counting method relative to control. Put shortly:
as §1

The target of data set [17] is D(4) dopamine receptor (Homo sapiens, UniProt P21917). As to the kind of experiment: Agonist activity at recombinant human D4 receptor expressed in CHOK1 cells assessed as induction of beta arrestin2 recruitment measured after 30 mins by coelenterazine-based beta-galactosidase reporter gene assay. Type of data set: cell-based.
Data set [18] deals with 5-hydroxytryptamine receptor 1B (Homo sapiens, UniProt P28222). Kind of data set: Displacement of [3H]-5-CT from recombinant human 5HT1B receptor stably expressed in HEK cell membranes measured after 90 mins by microbeta scintillation counting method.
Data set [19] has as its target T1, 5-hydroxytryptamine receptor 2A. Kind of data set: Displacement of [3H]-ketanserin from 5HT2A receptor (unknown origin) measured after 90 mins by microbeta scintillation counting method.
Data set [20] deals with 5-hydroxytryptamine receptor 2C (Homo sapiens, UniProt P28335). Kind of data set: Displacement of [3H]-mesulergine from recombinant human 5HT2C receptor transiently expressed in HEKT cell membranes measured after 90 mins by microbeta scintillation counting method.
Data set [21] has as its target Muscarinic acetylcholine receptor M2 (Homo sapiens) (UniProt P08172). Kind of data set: Displacement of [3H]-QNB/[3H]-NMS from human muscarinic M2 receptor expressed in stable CHO cells at 10 uM after 90 mins by microbeta scintillation counting method relative to control. It is filed as cell-based. In outline:
as §1

The target of data set [22] is Muscarinic acetylcholine receptor M4 (Homo sapiens) (UniProt P08173). Kind of data set: Displacement of [3H]-QNB/[3H]-NMS from human muscarinic M4 receptor expressed in stable CHO cells at 10 uM after 90 mins by microbeta scintillation counting method relative to control. It is filed as cell-based. In outline: as §1
For data set [23], the target named is T2, Alpha-2A adrenergic receptor. Kind of data set: Displacement of [3H]-rauwolscine from recombinant human alpha2A adrenergic receptor stably expressed in MDCK cells measured after 90 mins by microbeta scintillation counting method. It is filed as cell-based.
Data set [24] addresses Alpha-2B adrenergic receptor (Homo sapiens, UniProt P18089). As to the kind of experiment: Displacement of [3H]-rauwolscine from recombinant human alpha2B adrenergic receptor transiently expressed in HEKT cells measured after 90 mins by microbeta scintillation counting method. It is filed as cell-based.
In data set [25] the target is Neuronal acetylcholine receptor; alpha3/beta4 (Homo sapiens, UniProt P30926+P32297). As to the kind of experiment: Displacement of [3H]-epibatidine from recombinant human alpha3beta4 nACHR stably expressed in HEK cells at 10 uM measured after 90 mins by microbeta scintillation counting method relative to control. Type of data set: cell-based. Put shortly: as §1
Data set [26] has as its target Sodium-dependent serotonin transporter (Homo sapiens, UniProt P31645). Kind of data set: Displacement of [3H]-citalopram from recombinant human SERT stably expressed in HEK cells at 10 uM measured after 90 mins by microbeta scintillation counting method relative to control. It is filed as cell-based. Put shortly: as §1
In data set [27] the target is D(1B) dopamine receptor (Homo sapiens, UniProt P21918). As to the kind of experiment: Displacement of [3H]-SCH23390 from recombinant human D5 receptor transiently expressed in HEK cell membranes measured after 90 mins by microbeta scintillation counting method.

A value given as a limit tells only on which side of the number the result lay.

Sequence of Muscarinic acetylcholine receptor M1 (Homo sapiens) (P11229 whole entry): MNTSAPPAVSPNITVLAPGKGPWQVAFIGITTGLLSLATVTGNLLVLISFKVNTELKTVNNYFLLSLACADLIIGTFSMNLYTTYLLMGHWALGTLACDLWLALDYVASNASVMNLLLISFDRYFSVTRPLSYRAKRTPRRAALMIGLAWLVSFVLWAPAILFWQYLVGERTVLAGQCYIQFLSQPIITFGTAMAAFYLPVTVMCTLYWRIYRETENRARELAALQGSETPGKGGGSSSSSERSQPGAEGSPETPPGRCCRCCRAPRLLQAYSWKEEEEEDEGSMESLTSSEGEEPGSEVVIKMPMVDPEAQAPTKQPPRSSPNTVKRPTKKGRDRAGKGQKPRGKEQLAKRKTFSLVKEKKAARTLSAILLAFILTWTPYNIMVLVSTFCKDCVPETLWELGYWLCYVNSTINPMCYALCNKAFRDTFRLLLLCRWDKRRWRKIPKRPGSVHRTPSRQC
Sequence of 5-hydroxytryptamine receptor 1E (Homo sapiens) (P28566 whole entry): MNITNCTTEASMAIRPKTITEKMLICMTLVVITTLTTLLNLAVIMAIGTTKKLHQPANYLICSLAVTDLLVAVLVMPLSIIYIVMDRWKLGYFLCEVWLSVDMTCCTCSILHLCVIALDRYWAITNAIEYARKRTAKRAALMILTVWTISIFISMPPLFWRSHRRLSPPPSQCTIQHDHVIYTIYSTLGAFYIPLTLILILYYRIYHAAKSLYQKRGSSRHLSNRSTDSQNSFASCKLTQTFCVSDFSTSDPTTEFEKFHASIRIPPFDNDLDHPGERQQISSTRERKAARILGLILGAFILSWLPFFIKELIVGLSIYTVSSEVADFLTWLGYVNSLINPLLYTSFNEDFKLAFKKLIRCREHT
Sequence of Beta-2 adrenergic receptor (Homo sapiens) (P07550 whole entry, looked up): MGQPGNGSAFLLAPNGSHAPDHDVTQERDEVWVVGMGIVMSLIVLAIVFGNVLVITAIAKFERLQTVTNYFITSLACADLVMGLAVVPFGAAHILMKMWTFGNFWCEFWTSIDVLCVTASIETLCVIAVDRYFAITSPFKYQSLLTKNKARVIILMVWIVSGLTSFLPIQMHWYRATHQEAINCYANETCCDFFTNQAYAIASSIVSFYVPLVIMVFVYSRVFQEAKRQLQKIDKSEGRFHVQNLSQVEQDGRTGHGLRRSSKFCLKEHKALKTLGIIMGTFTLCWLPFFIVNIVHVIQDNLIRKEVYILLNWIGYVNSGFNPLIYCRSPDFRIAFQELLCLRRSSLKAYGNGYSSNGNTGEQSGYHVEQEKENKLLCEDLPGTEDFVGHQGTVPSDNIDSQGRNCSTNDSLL
T1 sequence (P28223 whole entry): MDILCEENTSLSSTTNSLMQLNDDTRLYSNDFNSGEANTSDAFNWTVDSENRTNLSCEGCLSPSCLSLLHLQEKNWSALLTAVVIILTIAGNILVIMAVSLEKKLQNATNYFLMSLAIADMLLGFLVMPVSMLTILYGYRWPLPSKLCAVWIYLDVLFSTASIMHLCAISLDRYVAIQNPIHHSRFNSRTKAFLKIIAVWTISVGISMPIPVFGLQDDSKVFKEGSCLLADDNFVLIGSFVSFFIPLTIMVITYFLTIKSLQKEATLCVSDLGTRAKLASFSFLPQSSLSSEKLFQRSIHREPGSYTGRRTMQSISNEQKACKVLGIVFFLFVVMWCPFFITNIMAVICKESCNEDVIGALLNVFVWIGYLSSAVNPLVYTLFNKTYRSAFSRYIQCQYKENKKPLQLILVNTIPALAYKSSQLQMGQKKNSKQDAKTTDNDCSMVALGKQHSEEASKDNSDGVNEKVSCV
Sequence of Alpha-2C adrenergic receptor (P18825 whole entry): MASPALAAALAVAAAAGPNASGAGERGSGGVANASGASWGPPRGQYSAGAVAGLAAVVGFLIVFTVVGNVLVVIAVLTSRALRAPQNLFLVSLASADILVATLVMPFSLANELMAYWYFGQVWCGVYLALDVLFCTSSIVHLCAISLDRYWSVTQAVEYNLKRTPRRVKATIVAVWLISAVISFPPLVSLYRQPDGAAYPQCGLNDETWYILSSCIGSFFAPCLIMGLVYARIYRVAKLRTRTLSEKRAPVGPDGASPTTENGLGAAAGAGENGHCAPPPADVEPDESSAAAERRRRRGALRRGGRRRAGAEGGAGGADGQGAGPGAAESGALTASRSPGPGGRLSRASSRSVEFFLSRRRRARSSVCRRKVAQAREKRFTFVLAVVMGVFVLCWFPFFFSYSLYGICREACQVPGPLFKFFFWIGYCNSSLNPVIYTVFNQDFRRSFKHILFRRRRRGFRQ
Sequence of 5-hydroxytryptamine receptor 2B (P41595 whole entry): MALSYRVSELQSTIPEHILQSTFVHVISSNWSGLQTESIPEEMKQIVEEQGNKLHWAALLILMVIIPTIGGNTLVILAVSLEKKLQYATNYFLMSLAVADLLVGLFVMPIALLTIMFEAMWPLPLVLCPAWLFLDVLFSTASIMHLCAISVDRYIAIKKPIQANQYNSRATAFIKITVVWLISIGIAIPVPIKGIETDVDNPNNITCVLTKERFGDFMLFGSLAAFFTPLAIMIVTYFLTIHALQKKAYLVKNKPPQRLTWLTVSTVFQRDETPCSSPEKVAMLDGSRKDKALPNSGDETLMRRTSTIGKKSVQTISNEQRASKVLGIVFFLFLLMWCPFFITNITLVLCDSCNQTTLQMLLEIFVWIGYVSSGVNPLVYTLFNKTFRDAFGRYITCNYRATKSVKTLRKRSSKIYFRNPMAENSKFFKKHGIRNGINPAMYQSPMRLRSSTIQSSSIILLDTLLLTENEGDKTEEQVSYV
T2 sequence (P08913 whole entry): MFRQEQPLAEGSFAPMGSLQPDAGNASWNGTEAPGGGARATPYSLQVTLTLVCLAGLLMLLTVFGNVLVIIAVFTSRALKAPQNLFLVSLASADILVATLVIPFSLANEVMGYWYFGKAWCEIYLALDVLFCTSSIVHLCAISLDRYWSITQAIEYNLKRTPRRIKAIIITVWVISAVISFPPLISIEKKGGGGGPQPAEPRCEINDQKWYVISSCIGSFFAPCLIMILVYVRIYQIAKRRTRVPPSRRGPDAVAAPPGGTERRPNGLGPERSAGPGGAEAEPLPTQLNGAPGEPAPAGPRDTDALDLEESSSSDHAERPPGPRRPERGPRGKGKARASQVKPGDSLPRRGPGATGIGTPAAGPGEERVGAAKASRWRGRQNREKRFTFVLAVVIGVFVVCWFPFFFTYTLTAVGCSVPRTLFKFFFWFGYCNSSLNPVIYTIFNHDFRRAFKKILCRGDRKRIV
Sequence of 5-hydroxytryptamine receptor 1D (Homo sapiens) (P28221 whole entry): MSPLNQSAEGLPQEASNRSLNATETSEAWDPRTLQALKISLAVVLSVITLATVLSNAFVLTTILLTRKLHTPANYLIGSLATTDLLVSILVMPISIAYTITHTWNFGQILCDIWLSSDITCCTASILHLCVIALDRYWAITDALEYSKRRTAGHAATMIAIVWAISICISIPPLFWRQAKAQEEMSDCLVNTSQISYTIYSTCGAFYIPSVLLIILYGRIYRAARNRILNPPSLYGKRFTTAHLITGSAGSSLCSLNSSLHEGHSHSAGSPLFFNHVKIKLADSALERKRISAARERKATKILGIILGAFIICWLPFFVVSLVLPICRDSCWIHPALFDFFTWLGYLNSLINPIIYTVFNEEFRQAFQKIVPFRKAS
Sequence of 5-hydroxytryptamine receptor 1B (P28222 whole entry): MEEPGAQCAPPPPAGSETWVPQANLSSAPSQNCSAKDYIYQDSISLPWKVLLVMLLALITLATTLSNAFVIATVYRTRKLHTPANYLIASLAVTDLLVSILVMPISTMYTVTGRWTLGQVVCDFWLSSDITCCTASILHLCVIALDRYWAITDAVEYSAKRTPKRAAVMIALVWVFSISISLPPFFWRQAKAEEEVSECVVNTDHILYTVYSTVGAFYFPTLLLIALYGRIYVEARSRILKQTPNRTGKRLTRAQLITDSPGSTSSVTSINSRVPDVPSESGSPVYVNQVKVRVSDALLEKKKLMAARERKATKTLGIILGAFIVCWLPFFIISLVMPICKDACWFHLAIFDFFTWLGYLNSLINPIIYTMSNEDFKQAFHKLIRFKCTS
Sequence of Sodium-dependent noradrenaline transporter (P23975 whole entry): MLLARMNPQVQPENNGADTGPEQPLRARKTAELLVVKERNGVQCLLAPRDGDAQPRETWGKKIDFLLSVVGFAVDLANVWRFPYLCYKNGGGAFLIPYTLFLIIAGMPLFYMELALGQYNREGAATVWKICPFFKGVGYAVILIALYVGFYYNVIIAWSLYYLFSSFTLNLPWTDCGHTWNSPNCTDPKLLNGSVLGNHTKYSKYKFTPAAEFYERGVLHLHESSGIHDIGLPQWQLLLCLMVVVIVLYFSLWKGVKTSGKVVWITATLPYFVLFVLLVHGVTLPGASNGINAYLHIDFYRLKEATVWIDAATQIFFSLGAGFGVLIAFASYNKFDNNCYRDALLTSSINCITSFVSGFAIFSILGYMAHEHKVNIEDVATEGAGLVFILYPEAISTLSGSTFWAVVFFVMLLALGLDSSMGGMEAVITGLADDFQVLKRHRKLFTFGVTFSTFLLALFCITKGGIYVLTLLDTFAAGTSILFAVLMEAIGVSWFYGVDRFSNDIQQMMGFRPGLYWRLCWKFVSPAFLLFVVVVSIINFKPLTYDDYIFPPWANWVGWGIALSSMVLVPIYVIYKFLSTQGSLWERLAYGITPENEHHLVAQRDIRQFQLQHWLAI
Sequence of D(4) dopamine receptor (P21917 whole entry): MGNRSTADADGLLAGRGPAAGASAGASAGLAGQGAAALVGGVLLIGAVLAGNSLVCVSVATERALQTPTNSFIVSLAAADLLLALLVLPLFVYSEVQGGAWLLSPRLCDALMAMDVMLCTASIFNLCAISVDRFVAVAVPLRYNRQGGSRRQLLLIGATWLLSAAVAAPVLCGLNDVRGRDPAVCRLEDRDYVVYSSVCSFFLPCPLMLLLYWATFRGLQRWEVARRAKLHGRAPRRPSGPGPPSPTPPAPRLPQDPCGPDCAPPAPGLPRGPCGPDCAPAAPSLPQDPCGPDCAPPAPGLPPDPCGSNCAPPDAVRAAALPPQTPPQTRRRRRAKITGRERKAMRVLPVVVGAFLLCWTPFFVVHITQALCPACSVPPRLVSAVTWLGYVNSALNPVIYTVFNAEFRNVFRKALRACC

Broadly, the inhibition is how much of the control response was suppressed. By Ki is commonly meant the equilibrium dissociation constant of an inhibitor or competing ligand from its target. Consider `COc1ccccc1N1CCC2(CCN(CCCSc3nnc(-c4ccccc4)n3C)CC2)CC1`, for which the inhibition at […], 10 µM in data set [1] and in [12] was < 50% throughout. Moreover, the inhibition in data set [2] is < 50%; in data set [3], < 50%; in [4] it was < 50%; in data set [6] it was < 50%; in [8], 54%; in data set [14] it was < 50%. The inhibition in [16] is < 50%. Further, the Ki in [5] stood at 2140 nM; in data set [7], 509 nM; in [9], 52 nM; in data set [10], 514 nM; in data set [11] it was 590 nM; in data set [13] it was 1560 nM. In [15], the Ki came out at 931 nM.

By EC50 is commonly meant the midpoint of the concentration-response curve. As for `COc1ccccc1N1CCN(CCCSc2nnc(-c3ccccc3)n2C)CC1`, in data set [17], the EC50 was 359 nM. The Ki in data set [18] turned out to be 2030 nM; in data set [19], 1410 nM; in data set [5], 42 nM; in data set [20], 159 nM; in data set [23], 221 nM; in data set [24] it was 241 nM. Further, the Ki in data set [13] came out at 433 nM; in [27], 3020 nM. Also, the inhibition in [2] is > 50%; in [3], < 50%; in data set [8], < 50%; in [21], < 50%; in data set [22], < 50%; in data set [25] it was < 50%. The inhibition in [14] is 60%; in data set [16], < 50%; in data set [26], < 50%.
